Measured values taken from ChEMBL document CHEMBL1687720 (Antimicrob Agents Chemother, 2009).

Experiments:
Plasmodium falciparum [1] = assay: Antiplasmodial activity against chloroquine-resistant Plasmodium falciparum K1 in presence of chloroquine; type: functional
A549 [2] = assay: Effect on glutathione reductase expression in human A549 cells assessed as transcript level at 166 nM after 24 hrs by RT-qPCR analysis relative to untreated control; type: functional; conditions: in the assay text read “166 µM” for “166 nM”
Method in brief: (§1)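 A549 cells are seeded at 2.5 × 10^5 per 25-cm2 well. At 40–45% confluence they are treated for 24 h with 166 or 662 μM, 158 or 315 μM, or 5 or 24 μM compound; controls receive <5% DMSO. Total RNA is DNase-treated and qRT-PCR is run in quadruplicate. Values are normalized to GAPDH and given as % of untreated control.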

A549 [3] = assay: Effect on thioredoxin reductase expression in human A549 cells assessed as transcript level at 166 nM after 24 hrs by RT-qPCR analysis relative to untreated control; type: functional; conditions: in the assay text read “166 uM” for “166 nM”; method in brief: as §1
A549 [4] = assay: Effect on glutathione reductase expression in human A549 cells assessed as transcript level at 662 nM after 24 hrs by RT-qPCR analysis relative to untreated control; type: functional; conditions: in the assay text read “662 µM” for “662 nM”; method in brief: as §1
A549 [5] = assay: Inhibition of glutathione S-transferase in human A549 cells assessed as enzyme activity at 166 µM after 24 hrs relative to untreated control; parameters: scale not given: the % may be the effect or the level left
A549 [6] = assay: Effect on glutathione S-transferase expression in human A549 cells assessed as transcript level at 166 nM after 24 hrs by RT-qPCR analysis relative to untreated control; type: functional; conditions: in the assay text read “166 µM” for “166 nM”; method in brief: as §1
A549 [7] = assay: Effect on glutathione peroxidase expression in human A549 cells assessed as transcript level at 158 nM after 24 hrs by RT-qPCR analysis relative to untreated control; type: functional; conditions: in the assay text read “158 µM” for “158 nM”; method in brief: as §1
Thioredoxin reductase [8] = biological target: T1, Thioredoxin reductase (Homo sapiens, UniProt Q16881+Q9NNW7+Q86VQ6); assay: Inhibition of thioredoxin reductase in human A549 cells assessed as enzyme activity at 315 µM after 24 hrs by DTNB assay relative to untreated control; parameters: scale not given: the % may be the effect or the level left
[9] = biological target: T2, Glutathione reductase, mitochondrial (Homo sapiens) (UniProt P00390); assay: Inhibition of glutathione reductase in human A549 cells assessed as enzyme activity at 158 µM after 24 hrs relative to untreated control; parameters: scale not given: the % may be the effect or the level left
T2 sequence (whole entry): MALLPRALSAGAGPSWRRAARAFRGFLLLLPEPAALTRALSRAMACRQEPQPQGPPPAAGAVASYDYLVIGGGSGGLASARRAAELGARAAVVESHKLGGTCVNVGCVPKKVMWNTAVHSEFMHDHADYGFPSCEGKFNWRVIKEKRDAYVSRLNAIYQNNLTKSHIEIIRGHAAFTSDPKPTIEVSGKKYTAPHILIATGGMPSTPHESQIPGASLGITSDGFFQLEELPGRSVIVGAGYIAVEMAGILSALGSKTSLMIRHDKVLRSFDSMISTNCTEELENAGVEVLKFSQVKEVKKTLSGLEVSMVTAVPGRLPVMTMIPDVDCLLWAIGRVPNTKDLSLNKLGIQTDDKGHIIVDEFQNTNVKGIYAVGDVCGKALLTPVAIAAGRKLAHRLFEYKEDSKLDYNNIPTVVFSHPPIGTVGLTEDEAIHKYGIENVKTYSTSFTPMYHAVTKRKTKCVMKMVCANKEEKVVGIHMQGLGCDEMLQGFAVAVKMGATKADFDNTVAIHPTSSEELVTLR

A549 [10] = assay: Effect on glutathione peroxidase expression in human A549 cells assessed as transcript level at 315 nM after 24 hrs by RT-qPCR analysis relative to untreated control; type: functional; conditions: in the assay text read “315 µM” for “315 nM”; method in brief: as §1
A549 [11] = assay: Effect on glutathione S-transferase expression in human A549 cells assessed as transcript level at 158 nM after 24 hrs by RT-qPCR analysis relative to untreated control; type: functional; conditions: in the assay text read “158 µM” for “158 nM”; method in brief: as §1
A549 [12] = assay: Inhibition of glutathione peroxidase in human A549 cells assessed as enzyme activity at 158 µM after 24 hrs relative to untreated control; parameters: scale not given: the % may be the effect or the level left
A549 [13] = assay: Effect on glutathione peroxidase expression in human A549 cells assessed as transcript level at 5 µM after 24 hrs by RT-qPCR analysis relative to untreated control
A549 [14] = assay: Inhibition of glutathione S-transferase in human A549 cells assessed as enzyme activity at 5 µM after 24 hrs relative to untreated control; parameters: scale not given: the % may be the effect or the level left
Plasmodium falciparum [15] = assay: Upregulation of glutathione synthetase mRNA level in Plasmodium falciparum 3D7 trophozoites at 126 nM after 18 hrs by RT-qPCR analysis relative to untreated control; type: functional
Method in brief: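 Synchronized 3D7 trophozoites in RPMI/Albumax culture at 37°C under 3% O2, 3% CO2 were exposed 12, 15 or 18 h, then harvested by 0.02% saponin lysis. RNA was reverse-transcribed and analyzed by real-time PCR in quadruplicate. Quantification used ΔΔCT with 18S rRNA reference (LDH also checked), expressed as % of untreated control.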

Plasmodium berghei = assay: Antimalarial activity against Plasmodium berghei infected in mouse assessed as reduction in parasite load at 10 mg/kg for 4 days treated postinfection measured on day 4; type: functional; parameters: scale not given: the % may be the effect or the level left
Method in brief: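 Murine Plasmodium berghei infection model. Compound given subcutaneously at 10 mg/kg for 4 days after infection, 13 treated mice and 13 controls. Parasitemia is compared with untreated controls, with significance by Fisher's exact test.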

[16] = Cytotoxicity against human A549 cells assessed as reduction in viable cells at 60 uM by Trypan blue assay; type: cell-based; conditions: read-out: INH
Method in brief: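 A549 cells are grown in DMEM with 10% FCS at 37°C and 5% CO2, and treated for 24 h. They are washed in cold PBS and trypsinized. Viable and nonviable cells are counted by trypan blue exclusion on a hemocytometer.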

A549 [17] = assay: Cytotoxicity against human A549 cells after 24 hrs by Trypan blue assay; conditions: a549, 24 h
A549 [18] = assay: Inhibition of glutathione peroxidase in human A549 cells assessed as enzyme activity at 24 µM after 24 hrs relative to untreated control; parameters: scale not given: the % may be the effect or the level left
Thioredoxin reductase [19] = biological target: T1, Thioredoxin reductase; assay: Inhibition of thioredoxin reductase in human A549 cells assessed as enzyme activity at 5 µM after 24 hrs by DTNB assay relative to untreated control; parameters: scale not given: the % may be the effect or the level left
A549 [20] = assay: Effect on thioredoxin reductase expression in human A549 cells assessed as transcript level at 5 nM after 24 hrs by RT-qPCR analysis relative to untreated control; type: functional; conditions: in the assay text read “5 µM” for “5 nM”; method in brief: as §1

O=c1oc2c(O)c(O)cc3c(=O)oc4c(O)c(O)cc1c4c23 [ELLAGIC ACID]
FIC50 (Plasmodium falciparum [1]): 1 | Activity (A549 [2]): 152% | Activity (A549 [3]): 115% | Activity (A549 [4]): 125% | Activity (A549 [5]): 109% | Activity (A549 [6]): 122%

O=c1oc2c(O)c(O)c(O)c3c(=O)oc4c(O)c(O)cc1c4c23 [FLAVELLAGIC ACID]
Activity (A549 [7]): 107% | Activity (Thioredoxin reductase [8]): 115% | Activity [9]: 87% | Activity (A549 [10]): 77% | Activity (A549 [11]): 115% | Activity (A549 [12]): 122%

O=c1oc2c(O)c(O)c(O)c3c(=O)oc4c(O)c(O)c(O)c1c4c23 [CORULEOELLAGIC ACID]
Activity (A549 [13]): 51% | Activity (A549 [14]): 101% | Activity (Plasmodium falciparum [15]): 128% | Activity (Plasmodium berghei): 84% | cytotoxicity at 60 µM [16]: 50% | Activity (A549 [17]): Non-toxic | Activity (A549 [18]): 78% | Activity (Thioredoxin reductase [19]): 42% | Activity (A549 [20]): 76%
